Results on three compounds are retold here after ChEMBL document CHEMBL4043184, “The design and synthesis of a novel compound of berberine and baicalein that inhibits the efficacy of lipid accumulation in 3T3-L1 adipocytes” (Bioorg Med Chem, 2017).

pIC50: −log10 of the molar value. Calls of active or inactive are those of the source. The rule behind the calls is not given here.

By pIC50 is commonly meant the negative decadic logarithm of the IC50, by convention in mol/L. One may read the inhibition as the percentage by which the read-out fell short of the control.

In series [1] the test system is 3T3-L1. Description: Cytotoxicity against mouse 3T3L1 cells assessed as reduction in cell viability incubated for 48 hrs by CCK8 assay. Type of series: cell-based. The note with it: for pIC50: Mus musculus, 3T3-L1, 48 h; for Activity: mouse, 3t3-l1, 48 h. The method in brief: (§1)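 3T3-L1 preadipocytes (maintained in DMEM/10% calf serum, 37 °C, 5% CO2) seeded 5×10^3 cells/well in 96-well plates, grown 24 h, then exposed to 1.25–80 µM for 48 h; controls 0.1% DMSO. CCK8 added for 2 h at 37 °C, absorbance at 450 nm. IC50 by logit method; n = 6 plates, ≥3 experiments.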

For series [2], the system named is 3T3-L1. As to the kind of experiment: Suppression of lipogenesis associated gene expression in mouse 3T3L1 cells assessed as reduction in Scd1 mRNA expression at 2.5 and 5 uM incubated for 48 hrs by qPCR method. Type of series: functional, cell-based. Summed up:
(§2)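 Mature 3T3-L1 adipocytes (confluent cells induced 3 days with 0.5 mmol/L IBMX, 1.0 µmol/L DEX, 10 mg/L insulin, then insulin 2 days, used ~day 10) treated 0, 2.5 or 5 µM for 48 h. Total RNA extracted, qPCR, normalized to β-actin; DMSO 0.1% controls; mean ± SD, three independent experiments.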
For orientation: Quantitative PCR measures a nucleic acid by following its amplification.

In series [3] the test system is 3T3-L1. Description: Suppression of lipogenesis associated gene expression in mouse 3T3L1 cells assessed as reduction in Fasn mRNA expression at 5 uM incubated for 48 hrs by qPCR method. The class given is functional, cell-based. Summed up:
as §2

For series [4], the system named is 3T3-L1. As to the kind of experiment: Suppression of lipogenesis associated gene expression in mouse 3T3L1 cells assessed as reduction in Acc mRNA expression at 2.5 and 5 uM incubated for 48 hrs by qPCR method. Type of series: functional, cell-based. The method in brief:
as §2

The test system of series [5] is 3T3-L1. As to the kind of experiment: Cytotoxicity against mouse 3T3L1 cells assessed as reduction in cell viability at <5 uM incubated for 48 hrs by CCK8 assay. Type of series: cell-based. The note with it: 3t3-l1, 48 h. The method in brief:
as §1
(Formazan colour is commonly taken as a measure of viable cells.)

The subject of series [6] is 3T3-L1. As to the kind of experiment: Induction of Atgl mRNA expression in mouse 3T3L1 cells at 2.5 and 5 uM incubated for 48 hrs by qPCR method. The class given is functional, cell-based. Summed up: as §2
Series [7] relates to 3T3-L1. As to the kind of experiment: Inhibition of triglyceride content in mouse 3T3L1 cells at 5 uM incubated for 48 hrs by triglyceride GPO-POD assay. Type of series: functional. The note with it: 3T3-L1, 48 h. The method in brief:
(§3)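 Differentiated 3T3-L1 adipocytes treated 0, 2.5 or 5 µM for 48 h; lysates heated 70 °C for 10 min, centrifuged, supernatant mixed with GPO-POD working reagent 10 min at 37 °C, absorbance at 550 nm. TG normalized to BCA protein; 0.1% DMSO controls; mean ± SD of ≥3 experiments.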

The test system of series [8] is 3T3-L1. Description: Inhibition of triglyceride content in mouse 3T3L1 cells at 2.5 uM incubated for 48 hrs by triglyceride GPO-POD assay. The class given is functional. The note with it: 3T3-L1, 48 h. The method in brief:
as §3

Series [9] deals with 3T3-L1. Description: Suppression of lipogenesis associated gene expression in mouse 3T3L1 cells assessed as reduction in Srebp-1c mRNA expression incubated for 48 hrs by qPCR method. Type of series: functional, cell-based. The method in brief:
as §2

Series [10] concerns 3T3-L1. Description: Effect on Hsl mRNA expression in mouse 3T3L1 cells at 2.5 and 5 uM incubated for 48 hrs by qPCR method. Type of series: functional, cell-based. The method in brief: as §2
The subject of series [11] is 3T3-L1. Description: Induction of AMPK mRNA expression in mouse 3T3L1 cells at 5 uM incubated for 48 hrs by qPCR method. The class given is functional, cell-based. The method in brief:
as §2

For series [12], the system named is 3T3-L1. Description: Inhibition of lipid accumulation in mouse 3T3L1 cells at 2.5 to 5 uM incubated for 48 hrs by Oil Red O staining based spectrophotometry. The class given is functional, cell-based. The method in brief:
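Mature 3T3-L1 adipocytes (IBMX/DEX/insulin-differentiated, day 10) after 48 h treatment fixed in 10% buffered formalin 30 min, stained with diluted Oil Red O 1 h at room temperature, washed with 60% isopropanol, dye eluted with isopropanol, absorbance read at 510 nm; expressed as percent intracellular lipid.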

Series [13] deals with 3T3-L1. Description: Cytotoxicity against mouse 3T3L1 cells assessed as reduction in cell viability at 1.25 to 5 uM incubated for 48 hrs by CCK8 assay. The class given is cell-based. The following applies: 3t3-l1, 48 h. The method in brief: as §1
The subject of series [14] is 3T3-L1. Description: Reduction in Hsl mRNA expression in mouse 3T3L1 cells at 2.5 uM incubated for 48 hrs by qPCR method. Type of series: functional, cell-based. Summed up:
as §2

The subject of series [15] is 3T3-L1. Description: Cytotoxicity against mouse 3T3L1 cells assessed as reduction in cell viability at […] incubated for 48 hrs by CCK8 assay. The class given is cell-based. The note with it: 3t3-l1, 48 h.
For series [16], the system named is 3T3-L1. Description: Cytotoxicity against mouse 3T3L1 cells assessed as reduction in cell viability at >10 uM incubated for 48 hrs by CCK8 assay. The class given is cell-based. The following applies: 3t3-l1, 48 h. The method in brief:
as §1

Series [17] relates to 3T3-L1. Description: Cytotoxicity against mouse 3T3L1 cells assessed as reduction in cell viability at 20 uM incubated for 48 hrs by CCK8 assay. The class given is cell-based. The note with it: 3t3-l1, 48 h. The method in brief: as §1

`COc1ccc2cc3[n+](cc2c1OCCCCCCOc1c(O)cc2oc(-c4ccccc4)cc(=O)c2c1O)CCc1cc2c(cc1-3)OCO2`: the pIC50 in the series with 3T3-L1 [1] is 5.03. Besides, the Activity result is “Dose-dependent effect” in the series on 3T3-L1 [1] and “Non-Toxic” with 3T3-L1 [5]. The inhibition entry with 3T3-L1 [2], in the series with 3T3-L1 [3], with 3T3-L1 [4] and in the series with 3T3-L1 [12] was “Active” each time. For the same compound, the outcome with 3T3-L1 [6] and in the series on 3T3-L1 [11] was Active. In the series on 3T3-L1 [7], testing at 5 µM gave an inhibition of 37.4%. The compound also registered an inhibition at 2.5 µM in the series on 3T3-L1 [8] of 27.3%. In the series on 3T3-L1 [9], the inhibition result is “Dose-dependent effect”. The outcome in the series on 3T3-L1 [10] was inactive.

As for `O=c1cc(-c2ccccc2)oc2cc(O)c(O)c(O)c12` [BAICALEIN], the Activity entry is given as “Non-Toxic” in the series on 3T3-L1 [13], “Non-Toxic” with 3T3-L1 [15], “Dose-dependent effect” in the series with 3T3-L1 [1] and “Toxic” in the series on 3T3-L1 [16]. The result with 3T3-L1 [14], in the series on 3T3-L1 [6] and with 3T3-L1 [11] was Active. The pIC50 in the series on 3T3-L1 [1] is 4.53. The inhibition entry with 3T3-L1 [2] and with 3T3-L1 [3] was “Active” in each case. The inhibition result with 3T3-L1 [9] was “Dose-dependent effect”.

Turning to `COc1ccc2cc3[n+](cc2c1OC)CCc1cc2c(cc1-3)OCO2` [BERBERINE], the outcome with 3T3-L1 [14] and in the series with 3T3-L1 [6] was Active. Moreover, the pIC50 in the series on 3T3-L1 [1] is 4.66. In addition, the figures for the Activity entry with 3T3-L1 [1] and in the series with 3T3-L1 [17] were “Dose-dependent effect” and 45%, respectively. Moreover, the inhibition result in the series on 3T3-L1 [2] and in the series with 3T3-L1 [3] was “Active” in each case. The inhibition result with 3T3-L1 [9] is “Dose-dependent effect”.
